Rows were chosen to be rich in hits. Some 1.3% of all compounds tested hit in one or more screens of this group.
Diaph inh CS – counter-screen for diaphorase-based assays: diaphorase inhibitors and chemical oxidizers | diaphorase resazurin-to-resorufin fluorescence, NADH, 16 min; bacterial (C. kluyveri) enzyme, not human | inhibition, % at 20 µM | actives 0.69% (n = 190,000);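 active = primary screen inhibition at 20 µM above a set limit, cut at about 50% in these data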;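 also: plate controls were DMSO with full reaction for no effect and wells lacking NADH for full effect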
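Test system: Clostridium kluyveri diaphorase enzyme / Quantity: diaphorase at 0.14 U/mL in enzyme working solution / Incubation: 16-min room-temperature incubation before reading / Benchmarks: NADH-free wells as positive control, DMSO-only neutral wells / Signal: resorufin fluorescence 544/590 nm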
HKDC1 inhibitor – HKDC1 (human) hexokinase inhibition; Q2TB90; recombinant HKDC1, G6PDH/diaphorase resazurin coupled fluorescence; inhibition, % at 20 µM; actives 0.16% (n = 340,000); AID 493160;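 active = inhibition above about 35% when tested at 20 µM, limit read from the data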;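 also: plate controls were DMSO wells with enzyme for no effect and DMSO wells lacking enzyme for full effect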
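Assay system – recombinant HKDC1 (HK5) hexokinase enzyme, produced in-house · Input – HKDC1 at 5 µg/mL · Reagent – glucose plus 1 mM ATP as hexokinase substrates · Timing – 90 min reaction incubation at room temperature, dark · Measured by – G6PDH/diaphorase-coupled fluorescence, 1 mM NADP, 100 µM resazurin, 525/613 nm · Benchmarks – DMSO-enzyme wells negative, buffer-substituted wells positive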
G6PDH counter – inhibits Leuconostoc G6PDH, flagging false hits in G6PDH-based assays; Purified L. mesenteroides G6PDH, diaphorase/resazurin coupled fluorescence, 45 min; inhibition, % at 5 µM; actives 0.12% (n = 200,000); AID 1020; in the data active = inhibition above about 50%
TbHK1 inh – T. brucei hexokinase 1 inhibition. recombinant TbHK1, G6PDH-coupled NADH A340. inhibition, % at 10 µM. actives 0.11% (n = 220,000). AID 1430;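 active = inhibition of 50% or more in the single-dose primary screen; inactive = inhibition below 50%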
PfG6PD inh – PfG6PD (Plasmodium falciparum) enzyme inhibition. AID 504690. PfGluPho enzyme, NADPH resazurin-diaphorase fluorescence. actives 0.78% (n = 350,000). inhibition, % at 20 µM;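 active = inhibition reaching at least a set limit at 20 µM in the primary screen, cut at about 59% in these data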;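 also: 0% = DMSO wells with substrate and 100% = DMSO wells lacking glucose-6-phosphate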
PfG6PD confirm – confirmation of Plasmodium falciparum G6PD inhibitors. AID 504753. recombinant PfGluPho, NADPH-diaphorase-resazurin fluorescence. actives 34% (n = 2,400). shares compounds with PfG6PD inh. inhibition, % at 20 µM;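 active = inhibition of at least 50% at 20 µM in any single replicate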;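 also: 0% = DMSO with substrate and 100% = DMSO lacking glucose-6-phosphate substrate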
Diaph ctr 10uM – counter-screen for P. falciparum G6PD inhibitors: diaphorase inhibitors, oxidizers | diaphorase-coupled resazurin reduction, fluorescence, NADPH 10 uM | actives 39% (n = 820) | shares compounds with PfG6PD inh | inhibition, % at 20 µM;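 active = average inhibition reaching 50% or more with the compound at 20 µM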;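 also: resorufin red fluorescence formed as diaphorase reduces resazurin using NADPH; 0% = DMSO with enzyme and 100% = DMSO without enzyme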
Diaph ctr 30uM – counter-screen for P. falciparum G6PD inhibitors: diaphorase inhibitors, oxidizers; shares compounds with PfG6PD inh; Diaphorase/resazurin coupled assay, resorufin fluorescence, 30 uM NADPH; inhibition, % at 20 µM; actives 29% (n = 820); AID 504863;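 active = inhibition averaging 50% or more, tested at 20 µM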;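 also: 0% = DMSO with enzyme and 100% = DMSO wells lacking diaphorase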
Numbers without * were called inactive; . = no result given.

SMILES	Diaph inh CS	HKDC1 inhibitor	G6PDH counter	TbHK1 inh	PfG6PD inh	PfG6PD confirm	others
CCOc1ccc(CCNC(=O)c2nnn(CC(=O)Nc3ccccc3C)c2N)cc1OCC	.	-3.0	.	.	-15.7	.
O=C1CN=C(Nc2ccccc2Cl)N1c1ccccc1	-5.9	-10.8	6.1	2.7	-17.1	.
Oc1c(CN2CCOCC2)cc(CN2CCOCC2)c(O)c1O	.	-5.5	.	.	82.0*	64.0*	Diaph ctr 10uM=51.8*;Diaph ctr 30uM=54.6*
Clc1ccccc1C1Nc2cccc3cccc(c23)N1	.	11.1	.	.	20.8	.
CN(O)/C=c1/ccc2c(n1)C(=O)C=CC=2	68.7*	10.6	57.5*	-24.1	68.0*	58.3*	Diaph ctr 10uM=-18.3;Diaph ctr 30uM=-11.6
COC(=O)c1sc(=S)n(-c2cc(F)ccc2F)c1N	12.4	-19.5	-2.5	-11.1	59.5*	21.1
CCc1cc(-c2n[nH]c(C)c2-c2nc3ccccc3n2C)c(O)cc1O	11.2	0.6	19.1	-2.0	61.1*	48.6*	Diaph ctr 10uM=28.1;Diaph ctr 30uM=25.9
Cc1c(C(=O)Nc2ccncc2)sc2nc(-c3ccccc3)cn12	12.9	-3.1	-12.1	-6.1	77.7*	24.2
O=c1ccc2ccc(O)cc2o1	.	0.6	.	.	4.0	.
CCOC(=O)c1c(NC(=O)c2ccccc2Br)sc2c1CCc1ccccc1-2	22.1	5.1	1.8	-15.6	64.3*	29.7
O=C1c2cccc3cccc(c23)C(=O)N1Cc1ccco1	5.3	-15.3	2.8	-20.8	3.4	.
Cn1nc([N+](=O)[O-])c2c(-c3nc4ccccc4s3)c(N)n(C3CCCCC3)c2c1=O	2.2	11.2	5.3	-19.4	77.1*	-2.5
Oc1ccc(C23CC4CC(CC(C4)C2)C3)cc1O	.	0.3	.	.	82.6*	70.9*	Diaph ctr 10uM=-8.3;Diaph ctr 30uM=-2.1
CCCCn1c(N)c(-c2nc3ccccc3s2)c2c([N+](=O)[O-])nn(C)c(=O)c21	16.4	3.4	-2.4	-20.0	5.2	.
CC(C)(C)c1ccc(COC(=O)CNC(=O)CNC(=O)Cc2ccccc2)cc1	5.9	-3.9	7.9	2.7	10.3	.
CCSc1nnc(NC(=O)c2ccc3ccccc3n2)s1	14.3	0.3	5.6	-9.5	71.4*	42.8
CC(=O)c1sc2nsc(SCCN3CCOCC3)c2c1N	.	-7.0	.	-37.6	77.6*	-16.7
O=C(/C=C/c1ccco1)N1CCN(c2ccc(F)cc2)CC1	.	-1.6	.	-14.2	3.3	.
CCCCOc1ccc(Cc2n[nH]c(=S)n2N)cc1	6.9	0.2	25.8	35.2	61.3*	50.4*	Diaph ctr 10uM=-20.3;Diaph ctr 30uM=-17.1
C/C(=N\Nc1ccc(C)c(Cl)c1)c1ccncc1	.	2.5	.	.	45.7	.
COC1(OC)C=CC(=O)C=C1NC(=O)c1ccccc1OC(C)=O	.	21.9	.	.	62.7*	63.9*	Diaph ctr 10uM=4.0;Diaph ctr 30uM=-4.6
O=C(Cc1c(F)cccc1Cl)Nc1cccc(S(=O)(=O)NC2=NCCCCC2)c1	.	1.9	.	.	6.0	.
COc1ccc(CCCC(=O)N/N=C/c2ccccc2OC)cc1	14.3	3.5	-0.8	-10.5	97.9*	67.3*	Diaph ctr 10uM=70.4*;Diaph ctr 30uM=56.9*
O=C(Nc1ccc(N2CCOCC2)c(Cl)c1)c1ccco1	5.6	-1.6	2.5	-3.1	8.9	.
COCCSc1nnc(NC(=O)c2ccc3c(c2)OCO3)s1	-5.6	-7.0	2.7	-21.0	71.4*	34.4
CN(C)S(=O)(=O)c1cccc(NC(=S)N/N=C/c2ccc(O)c(O)c2O)c1	.	32.0	.	45.5	79.7*	64.2*	Diaph ctr 10uM=58.8*;Diaph ctr 30uM=61.3*
CCOCC(=O)Nc1c(C)n(C)n(-c2ccccc2)c1=O	0.4	.	18.7	1.7	.	.
CCNc1nc(NCC)nc(Oc2ccc(N)cc2)n1	2.7	0.0	11.0	-8.8	1.7	.
CCC1CCCCN1CCCNC(=O)CN1C(=O)CSc2ccc(S(=O)(=O)N3CCC(C)CC3)cc21 (centres undefined)	.	-2.0	.	.	-2.4	.
CCc1ccc(NC(=O)C(C)OC(=O)c2cc(=O)[nH]c3ccc(S(=O)(=O)Nc4ccc(F)cc4)cc23)cc1 (centres undefined)	-3.8	-14.8	6.5	19.2	6.6	.

Screening results from PubChem.
